Compound activity from PubChem.
Only some compounds are listed: those with a hit (about 3.1% of all), similar ones and a draw of the others.
FGF22 binding = binders of human FGF22 protein, primary screen, FGF22 synaptogenesis inhibitor project, biophysical, thermal shift, single point; 1.5% of 340,000 active; recombinant FGF22 thermal shift, SYPRO orange fluorescence; percent of sucrose octasulfate shift, DMSO zero; activity (Tm shift, normalised), % at 9.99 µM; Fibroblast growth factor 22 (Homo sapiens), Q9HCT0; AID 651658, 2012;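 active means mean Tm shift, scaled 0 neutral to 100 positive control, at about 1.3% or above, every replicate too, limit read from the data; inconclusive means no clear call, values can overlap the other calls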
Target sequence (Q9HCT0 whole entry, looked up): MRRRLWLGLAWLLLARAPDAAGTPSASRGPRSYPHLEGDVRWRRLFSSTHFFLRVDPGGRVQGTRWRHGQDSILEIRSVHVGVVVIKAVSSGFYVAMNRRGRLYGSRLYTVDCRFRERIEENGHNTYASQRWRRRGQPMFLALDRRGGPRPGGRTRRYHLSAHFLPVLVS
PAX8 reporter = inhibitors of PAX8-driven TPO luciferase reporter, primary screen, RMG-I cells, single concentration; SteadyGlo, 24 h; inhibition, % at 12.6 µM; 1.2% of 360,000 active;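 active means mean replicate inhibition at least 60% with every replicate also reaching 60%; inconclusive means only one of the two criteria is met; inactive means mean below 60% and not all replicates reaching 60%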;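 further: luciferase light reporting Pax8 driven TPO promoter activity; plate controls were median of neutral control wells for no effect and mitoxantrone controls for full effect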
FN deposition inh = inhibitors of fibronectin matrix deposition, primary screen, AH1F cells, Alexa488-fibronectin fluorescence, plate reader | AH1F fibroblasts, overnight | inhibition, % at 12.6 µM | 0.086% of 350,000 active | AID 743247, 2014;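 active means mean inhibition across replicates of 30% or more, regardless of how many single replicates reach that level; inconclusive means mean under 30% yet at least half of replicates reach 30%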;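 further: positive control wells lacked labelled fibronectin entirely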
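Material: AH1F fibroblasts assembling fluorescent fibronectin matrix; amount: 10000 AH1F cells/well; medium: DMEM, 2% serum; reagent: Alexa488-fibronectin, 24 nM final in well; dosing: single compound dose, delivered by pin transfer; incubation: 1 h adhesion, overnight exposure; detection: fluorescence after three HBSS washes, excitation 485 nm, emission 525 nm; measure: fibronectin deposition inhibition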
PGC1a acetyl inh = inhibitors of PGC1a acetylation signal, primary screen, cell-based, U2OS, AlphaScreen, inhibitor mode. AlphaScreen anti-acetyl-lysine; with virally co-expressed GCN5 acetyltransferase. inhibition, % at 15.6 µM. 0.17% of 350,000 active;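 active means every replicate shows inhibition of at least 40%; inconclusive means mean inhibition at least 40% but some replicate below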;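 further: 0% = neutral control wells and 100% = positive control wells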
HIV Env fusion = inhibitors of HIV-1 Env-driven cell-cell fusion, primary screen, HeLa-JRFL effector, CEM21 target cells, luciferase | inhibition, % at 12.3 µM | 1.1% of 360,000 active | AID 651610, 2012;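 active means mean replicate inhibition score of at least 50 and every replicate individually at or above 50; inconclusive means only one of the two criteria met; inactive means mean below 50 and not all replicates reaching 50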;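 further: 0% = plate neutral controls and 100% = maraviroc near 300 nM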
EWS-Fli inh = EWS/Fli-driven NR0B1 reporter inhibitors, primary screen, A673 cells, NR0B1 luciferase, luminescence, MLPCN library; 0.67% of 350,000 active; viability-normalised; inhibition, % at 12.6 µM;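 active means mean inhibition of at least 50% after viability correction, with every replicate also passing that limit; inconclusive means mean reaches 50% but only one of two replicates passes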;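 further: firefly luciferase signal divided by Alamar Blue viability fluorescence both relative to DMSO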
The depositor's hits bear a star; ? = inconclusive; . = no result given; [ ] = another dose, or the depositor's remark.

SMILES	FGF22 binding	PAX8 reporter	FN deposition inh	PGC1a acetyl inh	HIV Env fusion	EWS-Fli inh
COc1ccc(-c2noc(CCC(=O)Nc3cccnc3)n2)cc1	-0.2	-3.0	-11.0	.	-8.6	-27.8
CN(C)c1ccc2c(c1)[C@@H]1C[C@@H](CC(=O)NCCN3CCCCC3)O[C@H](CO)[C@@H]1O2	-1.4	-0.9	.	6.9	-7.0[16.7 µM]	-1.0
CC=Cc1ccc2n(c1=O)C[C@@H]1[C@@H](CO)[C@H](C(=O)NCC(F)(F)F)[C@H]2N1C(=O)C1CCC1 (mixture of isomers)	0.0	.	-9.0	.	.	0.8
C[C@@H]1CN([C@@H](C)CO)C(=O)c2cc(NC(=O)CCC(F)(F)F)ccc2O[C@@H]1CN(C)C(=O)Nc1ccc(C(F)(F)F)cc1	-0.4	11.0	.	1.9	.	11.5
CC(C)c1ccc(CC(NC(=O)c2ccccc2)C(=O)NCC(=O)O)cc1 (centres undefined)	42.9*	1.4	-4.0	1.9	-0.8	7.9
COc1ccccc1Oc1ccc(S(=O)(=O)NCc2ccccn2)cc1	.	.	.	.	75.6*	.
COC(=O)C1=C(C)N(Cc2ccc(Cl)cc2)C(=S)NC1c1ccc(Br)cc1 (centres undefined)	0.2	14.3	2.3	.	55.7*	5.3
C[C@@H]1CCCCO[C@@H](CN(C)Cc2ccc(C(F)(F)F)cc2)[C@H](C)CN([C@@H](C)CO)C(=O)c2cc(NS(=O)(=O)c3ccc(Cl)cc3)ccc2O1	0.1	102.6*	-20.8	8.3	2.7[16.7 µM]	17.6
Cc1cccc(C(=O)Oc2ccc(/C=N/NC(=O)c3ccccc3O)cc2)c1	0.1	104.0*	1.9	-4.7	.	-6.2
CCC(=O)Nc1cc(SCCO)cc([N+](=O)[O-])c1	.	.	.	0.2	-13.2	.
CO/N=C/C(C#N)=C/c1cc(C(=O)c2ccc(F)cc2)cn1C	43.0*	0.1	.	-10.3	-4.5	-9.4
CC1CCN(c2ccccc2NC(=O)c2cc([N+](=O)[O-])ccc2N2CCOCC2)CC1	-0.4	6.6	8.6	0.6	60.2*	.
COc1ccc(S(=O)(=O)NCc2ccccn2)cc1NC(=O)c1ccc(Cl)cc1	-0.3	29.0	5.8	-3.6	6.5	8.1
CCC(CC)NC(=O)Nc1cccc(C)c1C	43.2*	14.0	4.4	.	-9.7	9.8
C[C@@H]1CCCCO[C@@H](CN(C)C(=O)C2CCCCC2)[C@H](C)CN([C@@H](C)CO)C(=O)c2cc(NC(=O)C3CCCCC3)ccc2O1	-0.1	7.7	.	-3.9	8.3[16.7 µM]	6.9
O=C(C[C@H]1CC[C@@H](NC(=O)c2cnccn2)[C@H](CO)O1)NCc1ccccc1F	0.2	2.3	-7.5	.	-0.6[16.7 µM]	3.3
CC1(C)CC(O)CC(C)(C)N1CC(O)COCc1ccccc1 (centres undefined)	-0.1	-1.7	3.5	15.7	-19.5	4.6
C=CC[C@H](CC(=O)NCCO)C(=O)N[C@H](COC(=O)[C@@H](CC=C)Cc1ccc(F)cc1)c1ccccc1	-0.2	6.3	10.0	.	43.4	0.1
CCN(C(=O)COC(=O)c1ccc(Cl)c(S(=O)(=O)N2CCCCC2)c1)C1CCS(=O)(=O)C1 (centres undefined)	-0.1	-0.3	1.1	-4.3	-2.2	2.3
Cc1ccc(S(=O)(=O)N(C)C[C@H]2Oc3ccc(NC(=O)Nc4ccc5c(c4)OCO5)cc3C(=O)N([C@H](C)CO)C[C@H]2C)cc1	-0.6	-8.3	.	12.3	11.0[16.7 µM]	2.7
O=C(NCc1cccnc1)c1cccc(NS(=O)(=O)c2ccc(Br)cc2)c1	-0.4	20.5	13.2	.	.	58.1*
COc1ccc2c3c([nH]c2c1)[C@H](CO)N(CC1CCOCC1)CC31CN(C(=O)C2CCOCC2)C1	-0.1	4.2	.	.	.	-11.5
COc1ccccc1-c1ccc2c(c1)[C@H]1[C@H](CCN1S(=O)(=O)c1cn(C)cn1)[C@@H](CO)N2	-0.3	-34.5	-20.5	1.7	.	-4.7
C[C@@H]1CCCCO[C@@H](CN(C)Cc2ccc(C(F)(F)F)cc2)[C@@H](C)CN([C@H](C)CO)C(=O)c2cc(NC(=O)Nc3ccc(F)cc3)ccc2O1	0.1	18.9	-14.8	11.4	-19.2[16.7 µM]	3.1
CCCCCC(=O)N/N=C(\C)c1ccc(N2CCCCC2)cc1	0.1	126.1*	4.0	.	.	-19.7
SMILES	FGF22 binding	PAX8 reporter	FN deposition inh	PGC1a acetyl inh	HIV Env fusion	EWS-Fli inh
COC(=O)C[C@@H]1C[C@@H]2c3cc(NS(=O)(=O)c4cccc(OC)c4)ccc3O[C@@H]2[C@@H](CO)O1	-0.2	2.5	.	-6.4	1.7[16.7 µM]	-1.2
C[C@H]1CN([C@@H](C)CO)C(=O)c2cc(C3=CCCC3)cnc2O[C@@H]1CN(C)C(=O)NC1CCCC1	0.2	.	.	-10.9	7.6[16.7 µM]	-7.1
CCC(=O)c1c[nH]c(C(=O)N2CCOCC2)c1	0.0	1.7	.	3.7	-20.5	4.8
CN(C)S(=O)(=O)c1ccc(N2CCCC2)c(C(=O)NC(c2ccccc2)c2ccccc2)c1	.	24.3	10.5	-19.3	?	.
CN1[C@@H]2c3ccc(-c4ccccc4)c(=O)n3C[C@@H]2[C@@H](CO)[C@@H]1C(=O)N1CCc2ccccc2C1	0.6	68.2*	.	.	-45.8[16.7 µM]	4.7
COCC(=O)Nc1ccc2c(c1)OC[C@@H](C)N(Cc1ccccn1)C[C@H](C)[C@H](OC)CN(C)C2=O	-0.1	-1.1	-2.6	1.9	.	-2.3
O=Nc1c2cc3ccccc3[nH]c-2c2ccccc12	0.2	-33.4	0.2	-15.9	-386.9	-118.7
C[C@@H](N)C(=O)N[C@H]1CCC2C3CC=C4C[C@@H](O)CC[C@]4(C)C3CC[C@@]21C (some centres undefined)	-0.2	2.4	-9.5	-12.8	.	13.4
CCCCNc1cccc2c1S(=O)(=O)N(CCCC)CC(COCc1ccccc1)O2 (centres undefined)	0.5	5.0	-0.4	-15.4	61.1*	5.7
N#Cc1cc2cc3c(cc2nc1SCC(=O)N1CCOCC1)OCCO3	-0.3	-199.2	-4.1	.	-29.1	56.6*
C[C@H](CO)N1C[C@H](C)[C@@H](CN(C)C(=O)c2ccccc2)OCCCC[C@H](C)Oc2ccc(NC(=O)Nc3ccc(C(F)(F)F)cc3)cc2C1=O	-0.4	-37.2	.	0.4	-27.2[16.7 µM]	-5.8
O=C(Nc1ccc(Cl)c(C(F)(F)F)c1)[C@@H]1CC=C[C@@H]2CCN(Cc3ccc(Cl)c(Cl)c3)C(=O)[C@@H]21	0.0	30.0	-20.3	-1.3	84.2*	6.5
COc1ccc(CN(C)C[C@H]2OCCCC[C@@H](C)Oc3ccc(NC(=O)Nc4cccc5ccccc45)cc3C(=O)N([C@@H](C)CO)C[C@@H]2C)cc1	-1.3	32.3	.	10.6	-62.9[16.7 µM]	79.6*
CCN1C(=O)[C@H]2[C@@H](c3ccc(C)cc3)N3C(=O)N(c4ccc(C(F)(F)F)cc4)C(=O)[C@@]3(CC(C)C)[C@H]2C1=O	0.0	11.9	-4.6	-22.3	114.9*	-5.6
C[C@H](CO)N1C[C@H](C)[C@@H](CN(C)C(=O)Nc2cccc3ccccc23)Oc2ccc(NC(=O)CCN3CCOCC3)cc2CC1=O	0.0	1.8	1.4	3.3	.	.
Cc1ccc(C(=O)Nc2ccc3c(c2)OCCO3)cc1	-0.3	49.6	0.8	.	-141.1	69.0*
